Test results published in ChEMBL document CHEMBL4689842, “EUbOPEN Chemogenomics Library wave 1” (2021).
Several values for one entry are separate records, joined by “and”; a condition that tells them apart may be missing. Equal entries are not always repeated.

Test system: HEK-293T
Experiment: Multiplex assay against HEK293T;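 on Population Tubulin-Different-Phenotype (%): share of the cells with healthy nuclei that show this phenotype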
Format: toxicity, cell-based
Conditions: human
How it was run: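 At seeding, live cells were stained with Hoechst33342, BioTracker Green Microtubule Cytoskeleton Dye, MitoTracker Red and Annexin V Alexa Fluor 680. After compound addition they were imaged on a CQ1 microscope at 37°C and 5% CO2, and CellPathfinder machine-learning gating sorted them into Hoechst high-intensity objects or normal cells, with normal cells further split into healthy, pyknosed or fragmented nuclei and pyknosed cells into mitotic or apoptotic. Tubulin, mitochondrial-mass and membrane-permeability phenotypes are given as per cents of cells with healthy nuclei.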

[1] = 12 h, 1 µM, compound concentration 1 uM, replicate 1
[2] = 12 h, 1 µM, compound concentration 1 uM, replicate 2
[3] = 12 h, 10 µM, compound concentration 10 uM, replicate 1
[4] = 12 h, 10 µM, compound concentration 10 uM, replicate 2
[5] = 24 h, 1 µM, compound concentration 1 uM, replicate 1
[6] = 24 h, 1 µM, compound concentration 1 uM, replicate 2
[7] = 24 h, 10 µM, compound concentration 10 uM, replicate 1
[8] = 24 h, 10 µM, compound concentration 10 uM, replicate 2
[9] = 48 h, 1 µM, compound concentration 1 uM, replicate 1
[10] = 48 h, 1 µM, compound concentration 1 uM, replicate 2
[11] = 48 h, 10 µM, compound concentration 10 uM, replicate 1
[12] = 48 h, 10 µM, compound concentration 10 uM, replicate 2

CN(C)C(=O)/C(C#N)=C/c1ccc(-c2nc3cnc4[nH]ccc4c3n2C2CCCCC2)o1
Population Apoptotic (%) [1]: 48%
Population Fragmented Nuclei (%) [1]: 9%
Population Healthy Nuclei (%) [1]: 42%
Population Hoechst High Intensity Objects (%) [1]: 12%
Population Membrane Permeable-Phenotype (%) [1]: 2%
Population Mitochondria Different-Phenotype (%) [1]: 68%
Population Mitotic Cells (%) [1]: 51%
Population Normal (%) [1]: 87%
Population Pyknosed Nuclei (%) [1]: 48%
Population Tubulin-Different-Phenotype (%) [1]: 44%
Total Cell Count [1]: 283
Population Apoptotic (%) [2]: 21%
Population Fragmented Nuclei (%) [2]: 6%
Population Healthy Nuclei (%) [2]: 46%
Population Hoechst High Intensity Objects (%) [2]: 5%
Population Membrane Permeable-Phenotype (%) [2]: 5%
Population Mitochondria Different-Phenotype (%) [2]: 36%
Population Mitotic Cells (%) [2]: 78%
Population Normal (%) [2]: 94%
Population Pyknosed Nuclei (%) [2]: 46%
Population Tubulin-Different-Phenotype (%) [2]: 37%
Total Cell Count [2]: 175
Population Apoptotic (%) [3]: 41%
Population Fragmented Nuclei (%) [3]: 24%
Population Healthy Nuclei (%) [3]: 39%
Population Hoechst High Intensity Objects (%) [3]: 37%
Population Membrane Permeable-Phenotype (%) [3]: 17%
Population Mitochondria Different-Phenotype (%) [3]: 63%
Population Mitotic Cells (%) [3]: 58%
Population Normal (%) [3]: 62%
Population Pyknosed Nuclei (%) [3]: 36%
Population Tubulin-Different-Phenotype (%) [3]: 60%
Total Cell Count [3]: 451
Population Apoptotic (%) [4]: 32%
Population Fragmented Nuclei (%) [4]: 17%
Population Healthy Nuclei (%) [4]: 43%
Population Hoechst High Intensity Objects (%) [4]: 25%
Population Membrane Permeable-Phenotype (%) [4]: 15%
Population Mitochondria Different-Phenotype (%) [4]: 50%
Population Mitotic Cells (%) [4]: 67%
Population Normal (%) [4]: 74%
Population Pyknosed Nuclei (%) [4]: 39%
Population Tubulin-Different-Phenotype (%) [4]: 79%
Total Cell Count [4]: 219
Population Apoptotic (%) [5]: 46%
Population Fragmented Nuclei (%) [5]: 10%
Population Healthy Nuclei (%) [5]: 45%
Population Hoechst High Intensity Objects (%) [5]: 14%
Population Membrane Permeable-Phenotype (%) [5]: 2%
Population Mitochondria Different-Phenotype (%) [5]: 60%
Population Mitotic Cells (%) [5]: 53%
Population Normal (%) [5]: 85%
Population Pyknosed Nuclei (%) [5]: 44%
Population Tubulin-Different-Phenotype (%) [5]: 40%
Total Cell Count [5]: 316
Population Apoptotic (%) [6]: 21%
Population Fragmented Nuclei (%) [6]: 8%
Population Healthy Nuclei (%) [6]: 68%
Population Hoechst High Intensity Objects (%) [6]: 2%
Population Membrane Permeable-Phenotype (%) [6]: 10%
Population Mitochondria Different-Phenotype (%) [6]: 23%
Population Mitotic Cells (%) [6]: 78%
Population Normal (%) [6]: 97%
Population Pyknosed Nuclei (%) [6]: 22%
Population Tubulin-Different-Phenotype (%) [6]: 34%
Total Cell Count [6]: 239
Population Apoptotic (%) [7]: 44%
Population Fragmented Nuclei (%) [7]: 25%
Population Healthy Nuclei (%) [7]: 39%
Population Hoechst High Intensity Objects (%) [7]: 41%
Population Membrane Permeable-Phenotype (%) [7]: 9%
Population Mitochondria Different-Phenotype (%) [7]: 61%
Population Mitotic Cells (%) [7]: 55%
Population Normal (%) [7]: 58%
Population Pyknosed Nuclei (%) [7]: 35%
Population Tubulin-Different-Phenotype (%) [7]: 57%
Total Cell Count [7]: 448
Population Apoptotic (%) [8]: 34%
Population Fragmented Nuclei (%) [8]: 22%
Population Healthy Nuclei (%) [8]: 56%
Population Hoechst High Intensity Objects (%) [8]: 30%
Population Membrane Permeable-Phenotype (%) [8]: 7%
Population Mitochondria Different-Phenotype (%) [8]: 49%
Population Mitotic Cells (%) [8]: 65%
Population Normal (%) [8]: 69%
Population Pyknosed Nuclei (%) [8]: 21%
Population Tubulin-Different-Phenotype (%) [8]: 72%
Total Cell Count [8]: 280
Population Apoptotic (%) [9]: 45%
Population Fragmented Nuclei (%) [9]: 13%
Population Healthy Nuclei (%) [9]: 49%
Population Hoechst High Intensity Objects (%) [9]: 13%
Population Membrane Permeable-Phenotype (%) [9]: 2%
Population Mitochondria Different-Phenotype (%) [9]: 21%
Population Mitotic Cells (%) [9]: 54%
Population Normal (%) [9]: 86%
Population Pyknosed Nuclei (%) [9]: 37%
Population Tubulin-Different-Phenotype (%) [9]: 30%
Total Cell Count [9]: 381
Population Apoptotic (%) [10]: 15%
Population Fragmented Nuclei (%) [10]: 9%
Population Healthy Nuclei (%) [10]: 80%
Population Hoechst High Intensity Objects (%) [10]: 3%
Population Membrane Permeable-Phenotype (%) [10]: 8%
Population Mitochondria Different-Phenotype (%) [10]: 5%
Population Mitotic Cells (%) [10]: 84%
Population Normal (%) [10]: 96%
Population Pyknosed Nuclei (%) [10]: 10%
Population Tubulin-Different-Phenotype (%) [10]: 21%
Total Cell Count [10]: 389
Population Apoptotic (%) [11]: 46%
Population Fragmented Nuclei (%) [11]: 26%
Population Healthy Nuclei (%) [11]: 46%
Population Hoechst High Intensity Objects (%) [11]: 34%
Population Membrane Permeable-Phenotype (%) [11]: 13%
Population Mitochondria Different-Phenotype (%) [11]: 29%
Population Mitotic Cells (%) [11]: 53%
Population Normal (%) [11]: 65%
Population Pyknosed Nuclei (%) [11]: 27%
Population Tubulin-Different-Phenotype (%) [11]: 40%
Total Cell Count [11]: 490
Population Apoptotic (%) [12]: 35%
Population Fragmented Nuclei (%) [12]: 18%
Population Healthy Nuclei (%) [12]: 67%
Population Hoechst High Intensity Objects (%) [12]: 21%
Population Membrane Permeable-Phenotype (%) [12]: 10%
Population Mitochondria Different-Phenotype (%) [12]: 17%
Population Mitotic Cells (%) [12]: 64%
Population Normal (%) [12]: 78%
Population Pyknosed Nuclei (%) [12]: 13%
Population Tubulin-Different-Phenotype (%) [12]: 49%
Total Cell Count [12]: 338

Cn1cncc1[C@@](O)(COc1ccc(C#N)cc1-c1ccc(OC(F)(F)F)cc1)c1ccc(C#N)cc1 [A-108]
Population Apoptotic (%) [3]: 23% and 20%
Population Fragmented Nuclei (%) [3]: 11% and 16%
Population Healthy Nuclei (%) [3]: 51% and 64%
Population Hoechst High Intensity Objects (%) [3]: 11% and 14%
Population Mitochondria Different-Phenotype (%) [3]: 8% and 4%
Population Mitotic Cells (%) [3]: 76% and 79%
Population Normal (%) [3]: 88% and 85%
Population Pyknosed Nuclei (%) [3]: 36% and 18%
Total Cell Count [3]: 827 and 582
Population Apoptotic (%) [4]: 12% and 14%
Population Fragmented Nuclei (%) [4]: 3% and 9%
Population Healthy Nuclei (%) [4]: 77% and 85%
Population Hoechst High Intensity Objects (%) [4]: 4% and 2%
Population Mitochondria Different-Phenotype (%) [4]: 19% and 7%
Population Mitotic Cells (%) [4]: 87% and 85%
Population Normal (%) [4]: 95% and 97%
Total Cell Count [4]: 1209 and 1952
Population Apoptotic (%) [7]: 25% and 12%
Population Fragmented Nuclei (%) [7]: 10% and 12%
Population Healthy Nuclei (%) [7]: 60% and 78%
Population Hoechst High Intensity Objects (%) [7]: 10%
Population Mitochondria Different-Phenotype (%) [7]: 4%
Population Mitotic Cells (%) [7]: 75% and 87%
Population Normal (%) [7]: 89%
Total Cell Count [7]: 759 and 650
Population Apoptotic (%) [8]: 8% and 5%
Population Healthy Nuclei (%) [8]: 73% and 71%
Population Hoechst High Intensity Objects (%) [8]: 4% and 3%
Population Mitochondria Different-Phenotype (%) [8]: 9% and 2%
Population Mitotic Cells (%) [8]: 91% and 95%
Population Normal (%) [8]: 95% and 96%
Population Tubulin-Different-Phenotype (%) [8]: 97%
Total Cell Count [8]: 1251 and 3226
